What was measured:
[1] = biological target: Sodium/potassium-transporting ATPase; assay: In vitro evaluation for its ability to inhibit the Na+/K+ ATPase at pH 7.4.; assay type: protein-complex assay, Canis lupus familiaris
How it was run: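 Dog kidney (Na+,K+)-ATPase (20 μg) incubated in 50 mmol/L HEPES pH 7.4 containing (mmol/L) 140 NaCl, 10 KCl, 3 ATP-Mg and 0.5 EDTA, with inhibitor at 0–300 μmol/L.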

[2] = t1/2 (pH 5); assay type: ADME
[3] = t1/2 (pH 3); assay type: ADME
[4] = biological target: Potassium-transporting ATPase (Oryctolagus cuniculus); assay: In vitro evaluation for the inhibition of H+/K+ ATPase at pH < 3 in the gastric glands of isolated rabbit stomach.
[5] = Half life at pH 7.4; assay type: ADME; details: buffer
[6] = pKa value (pyridine); assay type: physicochemical
How it was run: (§1)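 Measured spectrophotometrically at ambient temperature (25 °C).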

[7] = pKa value (imidazole); assay type: physicochemical; how it was run: as §1
[8] = Half life at pH 7.4; Insoluble to measure; assay type: ADME; details: buffer
[9] = Half life at pH 3; Insoluble to measure; assay type: ADME; details: buffer
[10] = Half life at pH 5; Insoluble to measure; assay type: ADME; details: buffer

Row | -Log IC50 [1] | half-life [2] | half-life [3] | IC50 [4] | half-life [5] | pKa [6] | pKa [7] | T1/2 [8] | T1/2 [9] | T1/2 [10] | SMILES
1 | 4.3 | 0.8 h | 0.167 h | 1580 nM | 51 h |  |  |  |  |  | COc1ccnc(C[S+]([O-])c2nc3cc(OC(F)F)ccc3[nH]2)c1 (stereo unspecified)
2 | 4.7 | 0.5 h | 0.133 h | 3160 nM | 4 h |  |  |  |  |  | COc1ccnc(C[S+]([O-])c2nc3cc(F)c(OC(F)F)cc3[nH]2)c1C (stereo unspecified)
3 | 5 | 0.2 h | 0.1 h | 1580 nM | 11 h | 4.96 | 8.31 |  |  |  | COc1cc2[nH]c([S+]([O-])Cc3nccc(OC)c3C)nc2cc1OC(F)F (stereo unspecified)
4 | 4.6 | 0.5 h | 0.167 h | 1000 nM |  | 4.73 | 7.93 | Insoluble to measure |  |  | COc1ccnc(C[S+]([O-])c2nc3cc4c(cc3[nH]2)OC(F)(F)O4)c1C (stereo unspecified)
5 | 3.8 | 3.6 h | 0.3 h | 5010 nM | 160 h | 3.86 | 8.08 |  |  |  | COc1ccnc(C[S+]([O-])c2nc3cc(OC(F)(F)C(F)F)ccc3[nH]2)c1OC (stereo unspecified)
6 | < 3 |  |  | 15800 nM |  |  |  | Insoluble to measure | Insoluble to measure | Insoluble to measure | COc1cnc(C[S+]([O-])c2nc3cc4c(cc3[nH]2)OC(F)(F)O4)c(C)c1OC (stereo unspecified)
7 | < 3 |  |  | 63100 nM |  |  |  | Insoluble to measure | Insoluble to measure | Insoluble to measure | COc1cnc(C[S+]([O-])c2nc3cc4c(cc3[nH]2)OC(F)(F)O4)cc1OC (stereo unspecified)
8 | 3.4 | 8.3 h | 0.433 h | 7940 nM | 150 h | 3.76 | 7.76 |  |  |  | COc1ccnc(C[S+]([O-])c2nc3cc(F)c(OC(F)F)cc3[nH]2)c1OC (stereo unspecified)
9 | 5.4 | 0.15 h | 0.0833 h | 794 nM | 5 h | 4.97 | 8.51 |  |  |  | COc1ccnc(C[S+]([O-])c2nc3cc(OCC(F)(F)F)ccc3[nH]2)c1C (stereo unspecified)
10 | 4.4 | 1.9 h | 0.2 h | 501 nM | 15 h | 4.16 | 8.23 |  |  |  | COc1c(C)cnc(C[S+]([O-])c2nc3cc(OC(F)F)ccc3[nH]2)c1C (stereo unspecified)
11 | < 3.5 | 1.4 h | 0.333 h | 2510 nM |  | 4.29 | 7.92 | Insoluble to measure |  |  | COc1ccnc(C[S+]([O-])c2nc3cc4c(cc3[nH]2)OC(F)(F)O4)c1 (stereo unspecified)
12 | 4.5 | 1 h | 0.0667 h |  | 80 h | 4.13 | 8.98 |  |  |  | COc1ccc2[nH]c([S+]([O-])Cc3ncc(C)c(OC)c3C)nc2c1 (stereo unspecified) [OMEPRAZOLE]

Second part, the compound before the results:

Row | SMILES | -Log IC50 [1] | half-life [2] | half-life [3] | IC50 [4] | half-life [5] | pKa [6] | pKa [7] | T1/2 [8] | T1/2 [9] | T1/2 [10]
13 | COc1cnc(C[S+]([O-])c2nc3cc(OC(F)(F)C(F)F)ccc3[nH]2)c(C)c1OC (stereo unspecified) | 4.2 | 6.8 h | 0.333 h | 7940 nM | 43 h |  |  |  |  | 
14 | COc1cnc(C[S+]([O-])c2nc3cc(OC(F)(F)C(F)F)ccc3[nH]2)cc1OC (stereo unspecified) | < 3 | 2.9 h | 0.317 h | 20000 nM | 140 h |  |  |  |  | 
15 | COc1cc(C[S+]([O-])c2nc3cc(OC(F)(F)C(F)F)ccc3[nH]2)ncc1C (stereo unspecified) | 5.5 | 0.2 h | 0.1 h | 1260 nM | 18 h | 4.95 | 8 |  |  | 
16 | COc1ccnc(C[S+]([O-])c2nc3cc(OCC(F)(F)F)ccc3[nH]2)c1OC (stereo unspecified) | 3.5 | 7.6 h | 0.183 h | 1000 nM | > 200 h | 3.9 | 8.52 |  |  | 
17 | COc1ccnc(C[S+]([O-])c2nc3cc(OC(F)(F)C(F)F)ccc3[nH]2)c1 (stereo unspecified) | 4.4 | 0.8 h | 0.167 h | 1260 nM | 63 h | 4.25 | 7.91 |  |  | 
18 | COc1cnc(C[S+]([O-])c2nc3cc(OC(F)F)ccc3[nH]2)c(C)c1OC (stereo unspecified) | 4.6 | 3.7 h | 0.2 h | 2510 nM | 60 h | 3.73 | 8.35 |  |  | 
19 | COc1ccnc(C[S+]([O-])c2nc3cc(OC(F)F)ccc3[nH]2)c1C (stereo unspecified) | 5.2 | 0.17 h | 0.0833 h | 631 nM | 3 h |  |  |  |  | 
20 | COc1ccnc(C[S+]([O-])c2nc3cc(OC(F)(F)C(F)F)ccc3[nH]2)c1C (stereo unspecified) | 5.5 | 0.3 h | 0.0833 h | 398 nM |  |  |  | Insoluble to measure |  | 
21 | COc1cc2[nH]c([S+]([O-])Cc3nccc(OC)c3OC)nc2cc1OC(F)F (stereo unspecified) | 3.6 | 2.1 h | 0.25 h | 3980 nM | 800 h |  |  |  |  | 
22 | COc1cnc(C[S+]([O-])c2nc3cc(OC(F)F)ccc3[nH]2)cc1OC (stereo unspecified) | < 3.5 | 2.1 h | 0.283 h | 31600 nM | > 200 h | 3.75 | 8.03 |  |  | 
23 | COc1ccnc(C[S+]([O-])c2nc3cc4c(cc3[nH]2)OC(F)(F)O4)c1OC (stereo unspecified) | 3.6 | 6 h | 0.633 h | 2510 nM | > 200 h | 3.84 | 7.97 |  |  | 
24 | COc1cnc(C[S+]([O-])c2nc3cc(OCC(F)(F)F)ccc3[nH]2)c(C)c1OC (stereo unspecified) | 4.3 | 3.3 h | 0.167 h | 2510 nM | 130 h | 3.72 | 8.61 |  |  | 
25 | Cc1c(OCC(F)(F)F)ccnc1C[S+]([O-])c1nc2ccccc2[nH]1 (stereo unspecified) [LANSOPRAZOLE] | 4.4 | 1.1 h | 0.0667 h |  | 40 h | 4.01 | 8.78 |  |  | 
26 | COc1ccnc(C[S+]([O-])c2nc3cc(OC(F)F)ccc3[nH]2)c1OC (stereo unspecified) [PANTOPRAZOLE] | 3.7 | 3 h | 0.15 h |  | 130 h | 3.92 | 8.19 |  |  | 

From ChEMBL document CHEMBL1125404 (J Med Chem, 1992)
